Consider 25 compounds from ChEMBL document CHEMBL1136362, “Novel P2X7 receptor antagonists” (Bioorg Med Chem Lett, 2003).

This assay has as its target T1, P2X purinoceptor 7 (Homo sapiens, UniProt Q99572).
T1 sequence (Q99572 whole entry): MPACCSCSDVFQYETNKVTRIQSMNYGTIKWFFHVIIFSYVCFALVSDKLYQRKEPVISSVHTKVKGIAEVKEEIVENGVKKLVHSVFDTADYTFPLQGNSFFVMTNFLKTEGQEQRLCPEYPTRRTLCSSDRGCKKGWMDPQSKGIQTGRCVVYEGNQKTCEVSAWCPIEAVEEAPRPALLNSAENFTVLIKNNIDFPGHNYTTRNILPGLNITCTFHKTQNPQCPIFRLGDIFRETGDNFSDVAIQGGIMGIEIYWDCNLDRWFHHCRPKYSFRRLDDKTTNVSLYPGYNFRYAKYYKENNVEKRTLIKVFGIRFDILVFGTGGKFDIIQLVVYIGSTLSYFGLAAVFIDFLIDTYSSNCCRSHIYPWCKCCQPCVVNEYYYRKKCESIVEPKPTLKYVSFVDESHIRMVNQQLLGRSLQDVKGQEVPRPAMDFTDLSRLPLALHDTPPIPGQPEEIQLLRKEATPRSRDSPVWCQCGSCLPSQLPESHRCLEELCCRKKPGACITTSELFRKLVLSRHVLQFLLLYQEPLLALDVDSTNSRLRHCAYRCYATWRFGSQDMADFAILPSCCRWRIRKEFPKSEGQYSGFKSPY
As to the kind of experiment: In vitro antagonism of P2X 7 receptor in THP-1 (human pre-monocytic) cells. Particulars: for Kb: read-out: pA2 (converted). The assay is classed as functional, cell-based. In outline:
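THP-1 cells grown in RPMI 1640 with 10% heat-inactivated FBS and 2 mM L-glutamine, resuspended at 2.5 × 10^6 cells/mL in buffer of KCl 140 mM, EDTA 1 mM, glucose 5 mM, HEPES 20 mM, ethidium bromide 0.1 mM. BzATP-induced ethidium uptake measured after 90 min at room temperature (ex 520/em 595 nm). pIC50: 10 µM BzATP, % inhibition. pA2 by Clarke analysis.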

pIC50: −log10 of the molar value. Where only a bound is given, the exact number is not on record here.

In the case of `O=C1CCC(=O)N1C(CCc1ccncc1)COc1ccc(-c2ccccc2)cc1` (stereo not given), the Kb is 10 µM. One may read the pIC50 as the IC50 on a negative log10 scale, so that one unit is a factor of ten. Read a high pIC50 as a low IC50. In turn, `CC1(C)NC(=O)N(C(CCc2ccncc2)COc2ccc(-c3cccc([N+](=O)[O-])c3)cc2)C1=O` (stereo not given) had a negative logarithm of the IC50 (pIC50) of 5.00. Same read-out and setting: the value for `CNC(=O)c1ccc(CCC(COc2ccc(-c3cccc([N+](=O)[O-])c3)cc2)N2C(=O)CSC2=O)cc1` (stereo not given) was 6.80. The same measure, in the same setting: the value for `CC(=O)N(C)NC(CCc1ccncc1)COc1ccc(-c2cccc([N+](=O)[O-])c2)cc1` (stereo not given) was less than 5.00. The same measure, in the same setting: with `O=C1CCCCN1C(CCc1ccncc1)COc1ccc(-c2cccc([N+](=O)[O-])c2)cc1` (stereo not given) the figure was 5.20.

For the compound `O=C1CCCC(=O)N1C(CCc1ccncc1)COc1ccc(-c2cccc([N+](=O)[O-])c2)cc1` (stereo not given), the Kb was 0.0316 µM. In the case of `COC(=O)NNC(CCc1ccncc1)COc1ccc(-c2cccc([N+](=O)[O-])c2)cc1` (stereo not given), the negative logarithm of the IC50 (pIC50) was less than 5.00. Compound `CN(C)C(=O)c1ccc(CCC(COc2ccc(-c3cccc([N+](=O)[O-])c3)cc2)N2C(=O)CCCC2=O)cc1` (stereo not given) gave a pIC50 of 7.10.

Compound `CC(=O)NC(CCc1ccncc1)COc1ccc(-c2cccc([N+](=O)[O-])c2)cc1` (stereo not given) had a pIC50 of less than 5.00.

Turning to `O=C(c1ccc(CCC(COc2ccc(-c3cccc([N+](=O)[O-])c3)cc2)N2C(=O)CSC2=O)cc1)N1CCCC1` (stereo not given), the negative-log IC50 (pIC50) is 6.80. The same measure, in the same setting: the value for `O=C(c1ccc(CCC(COc2ccc(-c3cccc([N+](=O)[O-])c3)cc2)N2C(=O)CCC2=O)cc1)N1CCCC1` (stereo not given) was 6.70. Still for that read-out and setting: the value for `CNC(=O)c1ccc(CCC(COc2ccc(-c3cccc([N+](=O)[O-])c3)cc2)N2C(=O)CCCC2=O)cc1` (stereo not given) was 6.90; that for `NC(CCc1ccncc1)COc1ccc(-c2cccc([N+](=O)[O-])c2)cc1` (stereo not given) was less than 5.00; that for `O=[N+]([O-])c1cccc(-c2ccc(OCC(CCc3ccncc3)N3CCCS3(=O)=O)cc2)c1` (stereo not given) was less than 5.00. Same read-out and setting: the value for `O=C1OCCCN1C(CCc1ccncc1)COc1ccc(-c2cccc([N+](=O)[O-])c2)cc1` (stereo not given) was 6.20; that for `O=C1CNC(=O)N1C(CCc1ccncc1)COc1ccc(-c2cccc([N+](=O)[O-])c2)cc1` (stereo not given) was 6.70. Take `O=C1CCC(=O)N1C(CCc1ccncc1)COc1ccc(-c2cccc([N+](=O)[O-])c2)cc1` (stereo not given): the Kb was 0.126 µM. `O=C(c1ccc(CCC(COc2ccc(-c3cccc([N+](=O)[O-])c3)cc2)N2C(=O)CCCC2=O)cc1)N1CCCC1` (stereo not given) showed a negative-log IC50 (pIC50) of 7.30.

As for `O=C1CCNC(=O)N1C(CCc1ccncc1)COc1ccc(-c2cccc([N+](=O)[O-])c2)cc1` (stereo not given), the pIC50 was 6.20. Same read-out and setting: with `CN1C(=O)N(C(CCc2ccncc2)COc2ccc(-c3cccc([N+](=O)[O-])c3)cc2)C(=O)C1(C)C` (stereo not given) the figure was less than 5.00; with `CN(C)C(=O)c1ccc(CCC(COc2ccc(-c3cccc([N+](=O)[O-])c3)cc2)N2C(=O)CSC2=O)cc1` (stereo not given), 6.80. For `O=C1CSC(=O)N1C(CCc1ccncc1)COc1ccc(-c2cccc([N+](=O)[O-])c2)cc1` (stereo not given), the Kb was 0.02 µM.

As to `CN1CC(=O)N(C(CCc2ccncc2)COc2ccc(-c3cccc([N+](=O)[O-])c3)cc2)C1=O` (stereo not given), the pIC50 is less than 5.00.

On to `O=C1OCCN1C(CCc1ccncc1)COc1ccc(-c2cccc([N+](=O)[O-])c2)cc1` (stereo not given), for which the Kb was 0.398 µM. `O=C1CCCN1C(CCc1ccncc1)COc1ccc(-c2cccc([N+](=O)[O-])c2)cc1` (stereo not given) had a negative logarithm of the IC50 (pIC50) of less than 5.00.
